Results taken from ChEMBL document CHEMBL1150382, “Benzanilides with spasmolytic activity: chemistry, pharmacology, and SAR” (Bioorg Med Chem, 2008).

Columns and labels:
[1] = Relaxation of KCl-induced contraction in guinea pig terminal ilea assessed as reduction of contraction force at 100 uM; type: functional, Cavia porcellus; set-up: scale not given: the % may be the effect or the level left
How it was run: (§1)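 Precontracted with 60 mM KCl at a resting tension of 4.9 mN. After a 45 min control period, compound (1–100 µM) was added cumulatively to steady state. Isometric force was recorded as % decrease; IC₅₀ from 4–6 experiments, mean ± SEM.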

[2] = Spasmolytic activity in guinea pig terminal ilea; type: functional, Cavia porcellus; how it was run: as §1
[3] = Spasmolytic activity in guinea pig terminal ilea relative to resveratrol; type: functional, Cavia porcellus
How it was run: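 Ileal IC₅₀ was measured as for the KCl-precontracted (60 mM) guinea pig terminal ileum with cumulative dosing up to 100 µM. It is expressed as a potency index relative to resveratrol.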

[4] = Toxicity in guinea pig vascular smooth muscle; type: tissue-based, Cavia porcellus, Muscle tissue
How it was run: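 Guinea pig aortic rings in oxygenated Krebs–Henseleit at 35 °C, contracted with 90 mM KCl. Compound was added cumulatively up to 100 µM, and relaxation of isometric contraction force was recorded.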

[5] = Toxicity in guinea pig heart muscle; type: tissue-based, Cavia porcellus, Muscle tissue
How it was run: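 Guinea pig heart muscle in oxygenated Krebs–Henseleit at 35 °C. Isometric contraction force was measured in electrically stimulated papillary muscles (Purkinje fibres removed, diameter <0.87 mm). Chronotropic effect was measured as spontaneous activity of isolated right atria. Compounds were added cumulatively. Paired Student's t-test.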

[6] = Relaxation of KCl-induced contraction in guinea pig terminal ilea assessed as reduction of contraction force at 30 uM; type: functional, Cavia porcellus; set-up: scale not given: the % may be the effect or the level left; how it was run: as §1

IC50 [2] [µM]	SMILES	Activity [1] [%]	Activity [3]	Activity [4]	Activity [5]	Activity [6] [%]
> 100	O=C(Nc1ccc(F)cc1F)c1cc(F)cc(F)c1	51.13	>0.24	Non-toxic	Non-toxic	–
7.5	COc1cc(NC(=O)c2ccc(OC(F)(F)F)cc2)cc(OC)c1	11.99	3.2	Non-toxic	Non-toxic	–
21	O=C(Nc1ccc(F)cc1)c1cc(F)cc(F)c1	30.55	1.14	Non-toxic	Non-toxic	–
8.5	O=C(Nc1cc(F)cc(F)c1)c1ccc(F)cc1	1.66	2.82	Non-toxic	Non-toxic	–
3.25	CSc1ccc(NC(=O)c2cc(F)cc(F)c2)cc1	–	7.39	Non-toxic	Non-toxic	2.8
32.5	O=C(Nc1c(F)cc(F)cc1F)c1cc([N+](=O)[O-])cc([N+](=O)[O-])c1	25.66	0.74	Non-toxic	Non-toxic	–
26	O=C(Nc1c(F)cc(F)cc1F)c1cc(F)cc(F)c1	9	0.92	Non-toxic	Non-toxic	–
30	CN(C)c1ccc(NC(=O)c2cc(F)cc(F)c2)cc1	23.93	0.8	Non-toxic	Non-toxic	–
42	O=C(Nc1c(F)cc(F)cc1F)c1ccc(F)cc1	28.35	0.57	Non-toxic	Non-toxic	–
24	Oc1ccc(/C=C/c2cc(O)cc(O)c2)cc1 [RESVERATROL]	–	1	–	–	–
27.5	COc1cc(NC(=O)c2cc(F)cc(F)c2)cc(OC)c1OC	22.87	0.87	Non-toxic	Non-toxic	–
